Test results: ChEMBL document CHEMBL1165892, “Cell cycle disruption and apoptotic activity of 3-aminothiazolo[3,2-a]benzimidazole-2-carbonitrile and its homologues” (2010)
Activity calls are given as the source filed them. No cut-off for these calls is given here.

Key:
MDA-MB-231 [1] = test: Antiproliferative activity against human MDA-MB-231 cells at 100 uM after 48 hrs
MDA-MB-231 [2] = test: Cell cycle arrest in human MDA-MB-231 cells assessed as accumulation at G2/M phase at 100 uM after 72 hrs using propidium staining by flow cytometry; assay type: functional
How it was run: (§1)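 MDA-MB-231 cells were grown in RPMI 1640 with 100 ml/l FBS, 100 U/ml penicillin and 100 U/ml streptomycin. They were seeded in 60 mm dishes and held 24 h at 37 °C in humidified 50 ml/l CO₂. Cells were exposed for 24, 48 or 72 h, then resuspended in 50 mM Na citrate with propidium iodide for 30 min. DNA content was read by flow cytometry and phase percentages derived from histograms. Data are representative of three independent experiments.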

MDA-MB-231 [3] = test: Induction of apoptosis in human MDA-MB-231 cells at 100 uM after 48 hrs using annexin V staining by flow cytometry; assay type: functional
How it was run: (§2)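 MDA-MB-231 cells were cultured in RPMI 1640 with 100 ml/l FBS and penicillin/streptomycin, then exposed for 24, 48 or 72 h. Harvested cells were stained with annexin V-FITC plus PI using a commercial kit per the manufacturer. Flow cytometry read emission at 530 and […], 10,000 cells per determination. Quadrants scored normal, early apoptotic, late apoptotic and necrotic cells. Results are representative of three experiments.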

MDA-MB-231 [4] = test: Cell cycle arrest in human MDA-MB-231 cells assessed as accumulation at G2/M phase at 100 uM after 48 hrs using propidium staining by flow cytometry; assay type: functional
How it was run: as §1

MDA-MB-231 [5] = test: Induction of apoptosis in human MDA-MB-231 cells at 100 uM using annexin V staining by flow cytometry; assay type: functional, cell-based; conditions: TDE = time-dependent effect
How it was run: as §2

MDA-MB-231 [6] = test: Cell cycle arrest in human MDA-MB-231 cells assessed as accumulation at G2/M phase at 100 uM after 24 hrs using propidium staining by flow cytometry; assay type: functional
How it was run: as §1

MDA-MB-231 [7] = test: Cell cycle arrest in human MDA-MB-231 cells decrease of cells at G1 phase at 100 uM after 24 to 72 hrs using propidium staining by flow cytometry; assay type: functional, cell-based
How it was run: as §1

MDA-MB-231 [8] = test: Induction of apoptosis in human MDA-MB-231 cells at 100 uM after 24 hrs using annexin V staining by flow cytometry; assay type: functional
How it was run: as §2

MDA-MB-231 [9] = test: Cell cycle arrest in human MDA-MB-231 cells assessed as accumulation at S phase at 100 uM after 24 to 72 hrs using propidium staining by flow cytometry; assay type: functional, cell-based
How it was run: as §1

MDA-MB-231 [10] = test: Induction of apoptosis in human MDA-MB-231 cells at 100 uM after 72 hrs using annexin V staining by flow cytometry; assay type: functional
How it was run: as §2

Which results are given for `CC(=O)Nc1c(C#N)sc2nc3ccccc3n12`?
Activity (MDA-MB-231 [1]): Active; Activity (MDA-MB-231 [2]): 45.79%; Activity (MDA-MB-231 [3]): 54.59%; Activity (MDA-MB-231 [4]): 46.22%; Activity (MDA-MB-231 [5]): tde; Activity (MDA-MB-231 [6]): 42%; Activity (MDA-MB-231 [7]): Active; Activity (MDA-MB-231 [8]): 23.77%; Activity (MDA-MB-231 [9]): Active; Activity (MDA-MB-231 [10]): 80%
